Measurements gathered from unrelated publications.
Lines come from different studies, so protocols differ.
Target: Dual specificity protein kinase TTK (TTK, Homo sapiens, UniProt P33981)
Sequence (P33981 1-857, as in one of the studies): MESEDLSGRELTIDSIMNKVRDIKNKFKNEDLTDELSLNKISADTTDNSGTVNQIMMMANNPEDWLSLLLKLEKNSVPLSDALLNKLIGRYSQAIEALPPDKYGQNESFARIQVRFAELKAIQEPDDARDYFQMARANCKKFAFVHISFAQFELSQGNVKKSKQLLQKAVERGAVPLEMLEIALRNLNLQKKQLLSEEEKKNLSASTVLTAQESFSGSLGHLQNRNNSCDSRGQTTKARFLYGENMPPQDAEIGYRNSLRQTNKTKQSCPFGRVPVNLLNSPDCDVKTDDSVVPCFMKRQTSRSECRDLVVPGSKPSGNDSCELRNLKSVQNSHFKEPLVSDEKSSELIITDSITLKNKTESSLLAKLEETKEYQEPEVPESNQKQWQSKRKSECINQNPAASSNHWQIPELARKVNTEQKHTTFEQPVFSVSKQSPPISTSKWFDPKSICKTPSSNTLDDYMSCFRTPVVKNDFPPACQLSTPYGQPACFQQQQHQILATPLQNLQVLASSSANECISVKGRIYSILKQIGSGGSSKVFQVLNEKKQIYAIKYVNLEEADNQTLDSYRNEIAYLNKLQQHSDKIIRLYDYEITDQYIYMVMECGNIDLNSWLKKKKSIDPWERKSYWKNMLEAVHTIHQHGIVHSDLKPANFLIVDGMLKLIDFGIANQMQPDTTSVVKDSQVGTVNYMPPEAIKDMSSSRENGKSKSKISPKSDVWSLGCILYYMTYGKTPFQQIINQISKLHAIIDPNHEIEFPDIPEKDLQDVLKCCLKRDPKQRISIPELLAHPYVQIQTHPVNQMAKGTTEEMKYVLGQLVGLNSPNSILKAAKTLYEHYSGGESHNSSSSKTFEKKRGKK

Cn1c2c(c3ccc(Cl)c(Cl)c31)C(C#N)C1(CCNCC1)NC2=O (racemic)  ΔTm (thermal stability; DSF; 10 µM): 0.7 °C
C#Cc1cccc(Nc2ncnc3cc(OCCOC)c(OCCOC)cc23)c1  remaining signal (cell-free assay; 0.5 µM): 91.8%
Cc1ccc(C(=O)Nc2ccc(CN3CCN(C)CC3)c(C(F)(F)F)c2)cc1C#Cc1cnc2cccnn12  remaining activity (enzyme activity; 23.5 nM): 77%
CCN1CCC2(CC1)NC(=O)c1c(c3ccc(Cl)c(Cl)c3n1C)C2C#N (racemic)  ΔTm (thermal stability; DSF; 10 µM): 0.6 °C
FC(F)c1nc2ccccc2n1-c1nc(N2CCOCC2)nc(N2CCOCC2)n1  remaining activity (enzyme activity; inhibitor; 10 µM): 88%
COc1cc(Cl)c(C(=O)N[C@@H](CN[C@H]2CC[C@@H](N)CC2)Cc2ccc(C#N)cc2)cc1-c1ccc(CN[C@H](C)c2ccc(C)cc2)o1  remaining activity (enzyme activity; inhibitor; 1 µM): 95%
N#CCCc1ccc2c(c1)-c1[nH]c3ccc([N+](=O)[O-])cc3c1CC(=O)N2  remaining signal (cell-free assay; 0.5 µM): 71.7%
CC(C)(C)c1nc2c(s1)c1nc(N)ncc1c1ccc(NS(=O)(=O)c3c(F)cccc3F)c(F)c12  remaining activity (enzyme activity; inhibitor; radiometric; 1 µM): 90%
COc1cc(Nc2cnc(C#N)c(O[C@H](C)CN(C)C)n2)ncc1-c1cnn(C)c1  remaining activity (enzyme activity; inhibitor; radiometric; 10 µM): 74%
Oc1cccc(-c2nc(N3CCOCC3)c3oc4ncccc4c3n2)c1  remaining signal (cell-free assay; 0.5 µM): 93.3%
CN(C(=O)c1ccccc1)c1cc(N(C)c2ccc3c(c2)CCc2ccc(C(=O)NCCN4CCOCC4)cc2C3=O)ccc1F  remaining binding (cell-free assay; competition with immobilised ligand; 1 µM): 87%
N#CC1c2c([nH]c3c(Cl)c(Cl)ccc23)C(=O)NC12CCCCC2 (racemic)  ΔTm (thermal stability; DSF; 10 µM): 0.9 °C
CCS(=O)(=O)c1cc2cc(C[C@](O)(CC(C)(C)c3ccc(F)cc3C(N)=O)C(F)(F)F)[nH]c2cn1  remaining binding (cell-free assay; competition with immobilised ligand; 1 µM): 99%
Cc1ccc(NC(=O)c2ccc(CN3CCN(C)CC3)cc2)cc1Nc1nc(-c2cccnc2)cs1  remaining signal (cell-free assay; 0.5 µM): 112%
CCOCCn1cc(C(=O)Nc2ccc(-n3nc(-c4cccnc4)cc3C(F)(F)F)cn2)ccc1=O  remaining binding (cell-free assay; competition with immobilised ligand; 1 µM): 100%
COc1cc(/C=C/C(=O)CC(=O)/C=C/c2ccc(O)c(OC)c2)ccc1O  activity vs control (enzyme activity; inhibitor; 1 µM): 51%
Cc1noc([C@H]2C[C@@H](c3ccc(C(F)(F)F)cc3)CN(C(=O)N3CCS(=O)(=O)C3)C2)n1  remaining binding (cell-free assay; competition with immobilised ligand; 1 µM): 100%
Cc1ccc(C(=O)NCc2ccsc2)cc1C#Cc1cn(C(C)C)c2ncnc(N)c12  activity vs control (enzyme activity; inhibitor; 1 µM): 93%
O=C(NC[C@@H]1[C@H]2CN(C(=O)OCc3cc(C(F)(F)F)cc(C(F)(F)F)c3)C[C@@H]12)c1ccc2[nH]nnc2c1  remaining binding (cell-free assay; competition with immobilised ligand; 1 µM): 91%
CN1CC(Oc2cnc(C#N)cc2-c2ccn3nc(NC(=O)C4CC4)cc3c2)C1  inhibition (enzyme activity; inhibitor; 1 µM): 12%
CCCOc1ccc([C@H]2[C@H](C(=O)O)[C@@H](c3ccc4c(c3)OCO4)CN2CC(=O)Nc2c(CC)cccc2CC)cc1  remaining binding (cell-free assay; competition with immobilised ligand; 1 µM): 94%
FC(F)(F)Oc1cccc(-c2cnc3ccc(-c4ccncc4)nn23)c1  activity vs control (enzyme activity; inhibitor; radiometric; 5 µM): 67%
